# Experimental data reported in publication PMC4618194 (Nature chemical biology, 2015).
# How the values were obtained:
# [1] = cited from earlier work
# [2] = target: site IIIQo of mitochondrial complex III (Rattus norvegicus, UniProt P00159+P20788); experiment: Endpoint H2O2 production assays; type: biochemical; conditions: dose-response in two ΔΨm and six H2O2 endpoint assays
# Outline: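 Freshly isolated rat skeletal-muscle mitochondria, H2O2 read by Amplex UltraRed/HRP fluorescence. Site conditions: IIIQo, 0.5 or 5 mM succinate + 4 μM rotenone + 2.5 μM antimycin A; IQ, 5 mM succinate; IIF, 0.1 mM succinate + rotenone, antimycin A, 2 μM myxothiazol. Other assays: IF/matrix DH, glycerol phosphate (mGPDH), and two ΔΨm assays. 30-min endpoints normalised to DMSO and inhibitor controls, as % change.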
# site IIIQo = conditions: cited from earlier work
# [3] = Mitochondrial respiration; type: biochemical, rat
# Outline: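 Seahorse XF24 with 0.5–6 μg rat muscle mitochondrial protein per well, in MAS buffer with 0.3% BSA. Substrate: 5 mM succinate + 4 μM rotenone. State 2 measured with and without compound, then 5 mM ADP (state 3), then 1 μg/ml oligomycin (state 4o). Each compound tested at least three times per substrate.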
# site IQ = conditions: without affecting energy metabolism; cited from earlier work
# HIF-1α = experiment: Hypoxia-induced HIF-1α accumulation; type: cell-based, human; conditions: HEK-293 cells, 3.5 h hypoxia; 2 μM
# Outline: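 HEK-293 cells, 15,000/well, grown 48 h. Medium then swapped for medium pre-equilibrated overnight at 1% or atmospheric O2. Compounds, 100 μM CoCl2 or 2 μM myxothiazol were pre-equilibrated 1 h in that medium and added at the switch. 3.5 h at 1% O2. Cells rinsed in ice-cold PBS, lysed in Laemmli buffer, frozen −80°C. n = 3 biological replicates; one-way ANOVA.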
smiles,measurement,setting,value
C/C1=C\C[C@]2(C)C(=O)C(O)=C([C@H](C)CO)[C@H]2C/C=C(\C)[C@@H](O)CC/C(C)=C/CC1 [Terpestacin],Effect on mitochondrial polarization,[1],depolarizes
same,Selectivity for site IIIQo superoxide production,[2],not selective
same,Site IIIQo ROS production and hypoxic signaling,site IIIQo; without altering basal respiration,inhibited
same,Effect on mitochondrial respiration / oxidative phosphorylation,"[3]; 10 – 30 μM, succinate plus rotenone",evidence of uncoupling and inhibition of oxidative phosphorylation
CCCCCC[C@H]1C(=O)O[C@H](C)[C@H](NC(=O)c2cccc(NC=O)c2O)C(=O)O[C@@H](C)[C@@H]1OC(=O)CC(C)C [antimycin A],HIF-1α induction during hypoxia,site IIIQo,increased
same,ROS production during hypoxia,site IIIQo,increased
O=[N+]([O-])c1ccc(Oc2ccc(S(=O)(=O)NC3CCCCC3)cc2)cc1 [CN-POBS],Electron leak to O2 at site IQ,site IQ,suppresses
CO/C(=C/C(N)=O)[C@H](C)[C@H](/C=C/c1csc(-c2csc([C@@H](C)/C=C/C=C/C(C)C)n2)n1)OC [myxothiazol],Effect on HIF-1α stabilization,HIF-1α,prevented HIF-1α stabilization
same,HIF-1α induction during hypoxia,site IIIQo,blocked
same,ROS production during hypoxia,site IIIQo,decreased
same,Effect on mitochondrial respiration,"[3]; 0.08 μM (5x IC50 against site IIIQo), succinate and rotenone",potent effect
